Blank lines part the entries; values can stand above or below the molecule they belong to. Calls of active or inactive are those of the source. The calls are words filed in the database; no cut-off is given here.
Experiments:
[1] = Half life in H2O/MeOH buffered with HEPES/NaCl at pH 7.4 in presence of alkyl radical scavenger TEMPOR by 31P[1H]-NMR analysis; type: physicochemical; details: for half-life: H2O/MeOH buffered with HEPES/NaCl; for t1/2: buffer
U-87 MG = experiment: Cytotoxicity against human U87MG cells assessed as reduction in cell survival measured after 72 hrs by MTT assay; type: functional, cell-based, U-87MG ATCC; details: for Activity: U-87MG ATCC
Summary of the method: (§1)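 MTT viability on 2D cultures, U87-MG in DMEM and U251-MG in EMEM with […], both with 10% FBS and Pen Strep. 5000 cells seeded, then 72 h exposure to 500, 250, 100, 50, 25, 10 and 5 μM (DMSO at most […]). MTT 0.5 mg/mL for 1 h, formazan in DMSO read at 550 nm. Survival as % of control. IC50 determined graphically. At least triplicate.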

[2] = Dissociation constant, pKa of the compound in 1:1 v/v D2O/CD3OD by 1H-NMR spectrometric method; type: physicochemical
Summary of the method: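 Samples in D2O/CD3OD (1:1 v/v) were adjusted with DCl/NaOD to a series of pH* values, read on a meter calibrated with non-deuterated standards, and 1H-NMR was recorded at 400 MHz. Imidazole proton chemical shifts were plotted against pH* and fitted sigmoidally. The pKa* was converted by pH = 0.929 pH* + 0.42.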

[3] = Half life in H2O/MeOH buffered with Na2CO3/NaHCO3 at pH 10.3 in presence of alkyl radical scavenger TEMPOR by 31P[1H]-NMR analysis; type: physicochemical; details: buffer, pH 10.3
[4] = Half life in H2O/MeOH buffered with HCl/KCl at pH 2.2 in presence of alkyl radical scavenger TEMPOR by 31P[1H]-NMR analysis; type: physicochemical; details: buffer
[5] = n-octanol/phosphate buffered saline partition coefficient, log D of the compound at pH 7.4 by shake-flask method; type: physicochemical
Summary of the method: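 Shake-flask partition between pre-saturated n-octanol and PBS at pH 7.4. The aqueous phase was quantified by RP-HPLC on a 4.6 × 50 mm column, eluting with CH3CN/H2O (each with 0.1% TFA) from 10:90 to 100:0 over 10 min.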

[6] = Stability in H2O/MeOH buffered with HEPES/NaCl at pH 7.4 assessed as temperature; type: physicochemical; details: buffer
[7] = Drug homolysis in H2O/MeOH buffered with Na2CO3/NaHCO3 at pH 10.3 assessed as activation energy in presence of alkyl radical scavenger TEMPOR by 31P[1H]-NMR analysis
[8] = Drug homolysis in H2O/MeOH buffered with HCl/KCl at pH 2.2 assessed as activation energy in presence of alkyl radical scavenger TEMPOR by 31P[1H]-NMR analysis
[9] = Drug homolysis in H2O/MeOH buffered with Na2CO3/NaHCO3 at pH 10.3 assessed as rate constant by measuring nitroxide level in presence of alkyl radical scavenger TEMPOR by 31P[1H]-NMR analysis
[10] = Drug homolysis in H2O/MeOH buffered with HEPES/NaCl at pH 7.4 assessed as rate constant by measuring nitroxide level in presence of alkyl radical scavenger TEMPOR by 31P[1H]-NMR analysis
[11] = Drug homolysis in H2O/MeOH buffered with HCl/KCl at pH 2.2 assessed as rate constant by measuring nitroxide level in presence of alkyl radical scavenger TEMPOR by 31P[1H]-NMR analysis
[12] = Drug homolysis in H2O/MeOH buffered with HEPES/NaCl at pH 7.4 assessed as activation energy in presence of alkyl radical scavenger TEMPOR by 31P[1H]-NMR analysis
U-251 [13] = experiment: Cytotoxicity against human U251MG cells assessed as reduction in cell survival measured after 72 hrs by MTT assay; type: functional, cell-based; summary of the method: as §1
U-251 [14] = experiment: Cytotoxicity against human U251MG cells assessed as reduction in cell survival at IC50 measured after 72 hrs in presence of alkyl radical scavenger troxerutin by MTT assay; type: functional, cell-based
Summary of the method: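 U251-MG cells in EMEM (10% FBS, Pen Strep, […]) were exposed for 72 h to alkoxyamine together with an equal concentration of the alkyl radical scavenger troxerutin. Survival was read by MTT (0.5 mg/mL, 1 h, OD 550 nm) as % of control, and compared with alkoxyamine alone. At least triplicate.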

Structure (SMILES): CCOP(=O)(OCC)C(N(OC(C)c1cc[n+](C)cc1)C(C)(C)C)C(C)(C)C (stereo not given)
half-life [1]: 0.75 h
IC50 (U-87 MG): 250 µM

Structure (SMILES): CCOP(=O)(OCC)C(N(OC(C)c1ccncc1)C(C)(C)C)C(C)(C)C (stereo not given)
pKa ([2]; 1:1 v/v D2O/CD3OD, read-out: pKa): 4.7

pKa [2]: 6.04
t1/2 [3]: 312 h
t1/2 [4]: 5 h
t1/2 [1]: 81 h
logD ([5]; octanol/water): 4.1
Structure (SMILES): CCOP(=O)(OCC)C(N(OC(C)c1ncc[nH]1)C(C)(C)C)C(C)(C)C (stereo in doubt; form 1) [listing 1 of 2 here]

T [6]: 100 °C
t1/2 [1]: 5 yr
logD ([5]; octanol/water): -0.1
Structure (SMILES): CCOP(=O)(OCC)C(N(OC(C)n1cc[n+](C)c1)C(C)(C)C)C(C)(C)C (stereo in doubt; form 1) [listing 1 of 2 here]
IC50 (U-87 MG): 25 to 380 µM

T [6]: 70 °C
half-life [1]: 25 h
logD ([5]; n-octanol/phosphate buffered saline, read-out: logD): 0.8
Structure (SMILES): CCOP(=O)(OCC)C(N(OC(C)c1cn(C)c[n+]1C)C(C)(C)C)C(C)(C)C (stereo in doubt; form 1) [listing 1 of 2 here]
IC50 (U-87 MG): 25 to 380 µM

T [6]: 70 °C
t1/2 [1]: 10 h
logD ([5]; octanol/water): -0.2
Structure (SMILES): CCOP(=O)(OCC)C(N(OC(C)c1n(C)cc[n+]1C)C(C)(C)C)C(C)(C)C (stereo in doubt; form 1) [listing 1 of 2 here]
IC50 (U-87 MG): 25 to 380 µM

Structure (SMILES): CCOP(=O)(OCC)C(N(OC(C)c1c[nH]cn1)C(C)(C)C)C(C)(C)C (stereo in doubt; form 1)
Ea [7]: 29.4 kcal/mol
Ea [8]: 28.5 kcal/mol
Kdiss [9]: 1.53 ×10⁻⁴ /s
Kdiss [10]: 2.08 ×10⁻⁴ /s
Kdiss [11]: 5.23 ×10⁻⁴ /s
Ea [12]: 29.2 kcal/mol
Activity (U-87 MG): Dose-dependent effect
Activity (U-251 [13]): Dose-dependent effect

Structure (SMILES): CCOP(=O)(OCC)C(N(OC(C)c1cn(C)c[n+]1C)C(C)(C)C)C(C)(C)C (stereo in doubt; form 1) [listing 2 of 2 here]
Kdiss [10]: 5.73 ×10⁻⁴ /s
Ea [12]: 27.7 kcal/mol
Activity (U-87 MG): Dose-dependent effect
Activity (U-251 [13]): Dose-dependent effect

Structure (SMILES): CCOP(=O)(OCC)C(N(OC(C)c1cn(C)cn1)C(C)(C)C)C(C)(C)C (stereo in doubt; form 1)
Ea [7]: 30.2 kcal/mol
Ea [8]: 28.3 kcal/mol
Kdiss [9]: 4.89 ×10⁻⁵ /s
Kdiss [10]: 8.58 ×10⁻⁵ /s
Kdiss [11]: 7.84 ×10⁻⁴ /s
Ea [12]: 29.8 kcal/mol
Activity (U-87 MG): Dose-dependent effect
Activity (U-251 [13]): Dose-dependent effect

Structure (SMILES): CCOP(=O)(OCC)C(N(OC(C)c1n(C)cc[n+]1C)C(C)(C)C)C(C)(C)C (stereo in doubt; form 1) [listing 2 of 2 here]
Kdiss [10]: 1.27 ×10⁻³ /s
Ea [12]: 27.1 kcal/mol
Activity (U-87 MG): Dose-dependent effect
Activity (U-251 [13]): Dose-dependent effect

Structure (SMILES): CCOP(=O)(OCC)C(N(OC(C)c1ncc[nH]1)C(C)(C)C)C(C)(C)C (stereo in doubt; form 1) [listing 2 of 2 here]
Ea [7]: 29.2 kcal/mol
Ea [8]: 26.7 kcal/mol
Kdiss [9]: 1.97 ×10⁻⁴ /s
Kdiss [10]: 2 ×10⁻⁴ /s
Kdiss [11]: 7.47 ×10⁻⁴ /s
Ea [12]: 28.4 kcal/mol
Activity (U-87 MG): Dose-dependent effect
Activity (U-251 [13]): Dose-dependent effect

Structure (SMILES): CCOP(=O)(OCC)C(N(OC(C)c1nccn1C)C(C)(C)C)C(C)(C)C (stereo in doubt; form 1)
Ea [7]: 28.7 kcal/mol
Ea [8]: 26.2 kcal/mol
Kdiss [9]: 4.31 ×10⁻⁴ /s
Kdiss [10]: 4.76 ×10⁻⁴ /s
Kdiss [11]: 1.51 ×10⁻³ /s
Ea [12]: 27.8 kcal/mol
Activity (U-87 MG): Dose-dependent effect
Activity (U-251 [13]): Dose-dependent effect

Structure (SMILES): CCOP(=O)(OCC)C(N(OC(C)n1cc[n+](C)c1)C(C)(C)C)C(C)(C)C (stereo in doubt; form 1) [listing 2 of 2 here]
Kdiss [10]: 2.84 ×10⁻⁵ /s
Ea [12]: 32.3 kcal/mol
Activity (U-87 MG): Dose-dependent effect
Activity (U-251 [13]): Dose-dependent effect
Activity (U-251 [14]): Active

pKa [2]: 6.56
t1/2 [3]: 1680 h
t1/2 [4]: 170 h
t1/2 [1]: 528 h
logD ([5]; octanol/water): 3.8
Structure (SMILES): CCOP(=O)(OCC)C(N(OC(C)c1cn(C)cn1)C(C)(C)C)C(C)(C)C (stereo in doubt; form 2)

From ChEMBL document CHEMBL4339209, “Chemical modifications of imidazole-containing alkoxyamines increase C-ON bond homolysis rate: Effects on their cytotoxic properties in glioblastoma cells” (Bioorg Med Chem, 2019)
